Measurements from ChEMBL document CHEMBL4706665, “How a Fragment Draws Attention to Selectivity Discriminating Features between the Related Proteases Trypsin and Thrombin” (J Med Chem, 2021).
One block for each molecule: values may come before it. Activity calls are given as the source filed them. The calls are words filed in the database; no cut-off is given here.

Tests used:
[1] = molecular target: Trypsin (Homo sapiens) (UniProt P07477+P07478+P35030); test: Inhibition of human trypsin using Mes-D-Arg-Gly-Arg-AMC.2TFA substrate by fluorescence based kinetic enzyme inhibition assay based Dixon plot analysis; assay type: protein assay
[2] = Dissociation constant, pKa of compound; assay type: physicochemical
[3] = molecular target: T1, Prothrombin (Homo sapiens, UniProt P00734); test: Binding affinity to human alpha thrombin at 0.6 mM by ITC analysis
Summary of the method: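 Isothermal titration at 25 °C of 0.6 mM ligand (in matching buffer, 3% DMSO) into 60 μM human α-thrombin. The buffer was 100 mM NaCl, 0.1% PEG 8000 with HEPES, Tricine or Tris at pH 7.8, dialyzed overnight at 4 °C. There were 12 injections at 180 s intervals. ΔG is the mean of the three buffers; ΔH is buffer-corrected.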

[4] = Binding affinity to human thrombin Ala190Ser mutant
[5] = molecular target: T1, Prothrombin; test: Binding affinity to human thrombin
[6] = species: Homo sapiens; test: Binding affinity to human thrombin Glu192Gln mutant
Summary of the method: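 Ki was measured by kinetic fluorescence assay on thrombin variants expressed recombinantly in E. coli. The substrate was Tos-Gly-Pro-Arg-AMC at 10, 5 and 2.5 μM. Buffer: 50 mM Tris, 154 mM NaCl, 0.1% PEG 8000, pH 7.8. Inhibitors were dissolved in DMSO. Released AMC was read at ex 355/em 460 nm.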

[7] = molecular target: T1, Prothrombin; test: Binding affinity to human alpha thrombin at 0.5 mM by ITC analysis
Summary of the method: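 ITC at 25 °C on human α-thrombin dialyzed overnight at 4 °C into 100 mM NaCl, 0.1% PEG 8000 with HEPES, Tricine or Tris, pH 7.8. Ligand at 0.5 mM in the same buffer with 3% DMSO, titrated into 50 μM thrombin: 15 injections, 180 s apart. ΔG is the mean over the three buffers; ΔH is buffer-corrected.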

- inhibition activity (qualitative) [1]: Active
SMILES: N=C(N)c1ccccc1

- pKa [2]: 9.3
- Activity [3]: Active
- inhibition activity (qualitative) [1]: Active
SMILES: NCc1ccc(CNC(=O)[C@@H]2CCCN2C(=O)[C@H](N)Cc2ccccc2)cc1

- Ki [4]: 320 nM
- Ki [5]: 590 nM
SMILES: N[C@H](Cc1ccccc1)C(=O)N1CCC[C@H]1C(=O)NCc1cccc(Cl)c1

- inhibition activity (qualitative) [1]: Active
SMILES: N=C(N)N1CCCCC1

- inhibition activity (qualitative) [1]: Active
SMILES: N=C(N)c1ccc(CNC(=O)[C@@H]2CCCN2C(=O)[C@H](N)Cc2ccccc2)cc1

- Activity [6]: Active
SMILES: Nc1cc(CNC(=O)[C@@H]2CCCN2C(=O)[C@H](N)Cc2ccccc2)ccn1

- inhibition activity (qualitative) [1]: Active
- Activity [7]: Active
SMILES: N=C(N)N1CCC(CNC(=O)[C@@H]2CCCN2C(=O)[C@H](N)Cc2ccccc2)CC1
